Active and inactive are the calls of the source. The rule behind the calls is not given here.
Test system: HUVEC
Assay: Effect on conformation of actin filament organization in human HUVEC cells at 10 uM treated for 24 hrs by immunofluorescence assay
Assay type: functional, cell-based
Settings: not given
Method in brief: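 HUVEC were left untreated or treated 24 h at 10 μM final. Cells were then fixed on coverslips in 4 % paraformaldehyde, permeabilized with 0.2 % Triton X-100 and blocked with 20 % goat serum. F-actin was stained with FITC-phalloidin (5 µg/ml, 2 h, room temperature, dark) and nuclei with Hoechst 33342. Cells were imaged by confocal microscopy.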

Structure (SMILES) | Activity
CCCC(O)Cn1nc(Nc2ccccc2)c(C(=O)OCC)c1N (centres undefined) | Active
CCCC(O)Cn1ncc(C(=O)OCC)c1NC(=O)Nc1cccc(C(F)(F)F)c1 (centres undefined) | Active
CCCC(O)Cn1nc(Nc2cccc(Cl)c2)c(C(=O)OCC)c1N (centres undefined) | Active

Test system: not listed separately
Assay: Effect on intracellular calcium signaling in human HUVEC cells assessed as inhibition of calcium mobilization by measuring fluorescence intensity at 10 uM incubated for 1 hr by Fluo-4 a.m. cytofluorimetric assay relative to control
Assay type: functional
Set-up: scale not given: the % may be the effect or the level left
Settings: not given
Method in brief: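 Trypsinized HUVEC at 5 × 10⁵/ml were treated with compounds at 10 μM in PBS for 1 h at room temperature, washed, then loaded with 2.5 μM Fluo-4 AM (0.06 % DMSO final) for 45 min at 37 °C. Fluorescence was read by flow cytometry with a 530/30 filter. Ionomycin served as positive control and EDTA (added 15 min before) as negative control. n = 3, mean ± SD.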

Structure (SMILES) | Activity
CCCC(O)Cn1nc(Nc2ccccc2)c(C(=O)OCC)c1N (centres undefined) | 23%
CCCC(O)Cn1ncc(C(=O)OCC)c1NC(=O)Nc1cccc(C(F)(F)F)c1 (centres undefined) | 20%
CCCC(O)Cn1nc(Nc2cccc(Cl)c2)c(C(=O)OCC)c1N (centres undefined) | 21%

Test system: not listed separately
Assay: Antiproliferative activity against human GM06114 cells assessed as cell growth at 10 uM incubated for 48 hrs by MTT assay relative to control
Assay type: toxicity, cell-based
Settings: read-out: Activity
Method in brief: (§1)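 Cells in DMEM with 10 % FBS, 2 mM glutamine and pen-strep, 37 °C, 5 % CO₂, plated to reach 80–90 % confluence at endpoint. At 16 h, compounds were added from a 10 mM DMSO stock to 10 μM final. After 48 h, MTT (2 mg/mL in PBS) was added for 4 h, formazan dissolved in DMSO, and OD read at 570 nm. Results are % of solvent control; three runs, six replicates each, mean ± SD.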

Structure (SMILES) | viability at 48 h, 10 µM
CCCC(O)Cn1nc(Nc2ccc(C)cc2)c(C(=O)OCC)c1N (centres undefined) | 72%
CCCC(O)Cn1nc(Nc2ccccc2)c(C(=O)OCC)c1N (centres undefined) | 112%
CCCC(O)Cn1nc(Nc2cccc(Cl)c2)c(C(=O)OCC)c1N (centres undefined) | 82%

Test system: HUVEC
Assay: Anti-angiogenetic activity in human HUVEC cells assessed as number of tube branching points at 10 uM incubated for 12 hrs by microscopy
Assay type: functional
Settings: not given
Method in brief: (§2)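 HUVEC seeded at 2 × 10⁴ cells/well onto gelled Matrigel (mixed 1:1 with EGM-2, set 30 min at 37 °C). Cells were exposed to test agents at 10 μM for 12 h with no stimulus; untreated wells served as control. Tube long axis and branching points were counted in 10 random fields per well at 10× (Angiogenesis Analyzer), giving mean tube length per well. Mean of at least three independent experiments.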

Structure (SMILES) | Activity
CCCC(O)Cn1nc(Nc2ccc(C)cc2)c(C(=O)OCC)c1N (centres undefined) | <15
CCCC(O)Cn1nc(Nc2ccccc2)c(C(=O)OCC)c1N (centres undefined) | <15
CCCC(O)Cn1ncc(C(=O)OCC)c1NC(=O)Nc1cccc(C(F)(F)F)c1 (centres undefined) | 19

Test system: A549
Assay: Antiproliferative activity against human A549 cells assessed as cell growth at 10 uM incubated for 48 hrs by MTT assay relative to control
Assay type: functional
Settings: read-out: Activity
Method in brief: as §1

Structure (SMILES) | growth at 10 µM
CCCC(O)Cn1nc(Nc2ccc(C)cc2)c(C(=O)OCC)c1N (centres undefined) | 92%
CCCC(O)Cn1nc(Nc2ccccc2)c(C(=O)OCC)c1N (centres undefined) | 115%
CCCC(O)Cn1nc(Nc2cccc(Cl)c2)c(C(=O)OCC)c1N (centres undefined) | 85%

Test system: HUVEC
Assay: Inhibition of cell invasion in human HUVEC cells assessed as number of cells at 10 uM incubated for 24 hrs by transwell assay
Assay type: functional
Settings: not given
Method in brief: (§3)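 Transwell inserts with 8.0 pore size were coated with Matrigel 1:3 in serum-free medium. HUVEC (2 × 10⁴/insert) went in serum-free medium in the upper chamber, with treatments (10 μM) in growth medium below, for 24 h at 37 °C. Filters were fixed in 4 % paraformaldehyde then methanol and stained with 0.5 % crystal violet. Cells on the lower surface were counted in ten random fields at 10×. n = 3.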

Structure (SMILES) | Activity
CCCC(O)Cn1nc(Nc2ccccc2)c(C(=O)OCC)c1N (centres undefined) | 364
CCCC(O)Cn1ncc(C(=O)OCC)c1NC(=O)Nc1cccc(C(F)(F)F)c1 (centres undefined) | 383
CCCC(O)Cn1nc(Nc2cccc(Cl)c2)c(C(=O)OCC)c1N (centres undefined) | 491

Test system: MCF7
Assay: Antiproliferative activity against human MCF7 cells assessed as cell growth at 10 uM incubated for 48 hrs by MTT assay relative to control
Assay type: functional
Settings: read-out: Activity
Method in brief: as §1

Structure (SMILES) | growth at 10 µM
CCCC(O)Cn1nc(Nc2ccc(C)cc2)c(C(=O)OCC)c1N (centres undefined) | 111%
CCCC(O)Cn1nc(Nc2ccccc2)c(C(=O)OCC)c1N (centres undefined) | 110%
CCCC(O)Cn1nc(Nc2cccc(Cl)c2)c(C(=O)OCC)c1N (centres undefined) | 95%

Test system: HUVEC
Assay: Anti-angiogenetic activity in human HUVEC cells assessed as reduction in tube branching at 10 uM incubated for 12 hrs by microscopy
Assay type: functional, cell-based
Settings: not given
Method in brief: as §2

Structure (SMILES) | Activity
CCCC(O)Cn1nc(Nc2ccc(C)cc2)c(C(=O)OCC)c1N (centres undefined) | Active
CCCC(O)Cn1nc(Nc2ccccc2)c(C(=O)OCC)c1N (centres undefined) | Active
CCCC(O)Cn1nc(Nc2cccc(Cl)c2)c(C(=O)OCC)c1N (centres undefined) | Active

Test system: HUVEC
Assay: Anti-angiogenetic activity in human HUVEC cells assessed as reduction in tube length at 10 uM incubated for 12 hrs by microscopy
Assay type: functional, cell-based
Settings: not given
Method in brief: as §2

Structure (SMILES) | Activity
CCCC(O)Cn1nc(Nc2ccc(C)cc2)c(C(=O)OCC)c1N (centres undefined) | Active
CCCC(O)Cn1nc(Nc2ccccc2)c(C(=O)OCC)c1N (centres undefined) | Active
CCCC(O)Cn1nc(Nc2cccc(Cl)c2)c(C(=O)OCC)c1N (centres undefined) | Active

Test system: HeLa
Assay: Antiproliferative activity against human HeLa cells assessed as cell growth at 10 uM incubated for 48 hrs by MTT assay relative to control
Assay type: functional
Settings: read-out: Activity
Method in brief: as §1

Structure (SMILES) | growth at 10 µM
CCCC(O)Cn1nc(Nc2ccc(C)cc2)c(C(=O)OCC)c1N (centres undefined) | 109%
CCCC(O)Cn1nc(Nc2ccccc2)c(C(=O)OCC)c1N (centres undefined) | 97%
CCCC(O)Cn1nc(Nc2cccc(Cl)c2)c(C(=O)OCC)c1N (centres undefined) | 100%

Test system: HUVEC
Assay: Anti-angiogenetic activity in human HUVEC cells assessed as number of tube branching points at 10 uM incubated for 12 hrs in presence of tumor secretome from human MIA PaCa-2 cell supernatant by microscopy (reference value: 17)
Assay type: functional
Settings: not given

Structure (SMILES) | Activity
CCCC(O)Cn1nc(Nc2ccccc2)c(C(=O)OCC)c1N (centres undefined) | ~8
CCCC(O)Cn1nc(Nc2cccc(Cl)c2)c(C(=O)OCC)c1N (centres undefined) | ~8

Test system: HUVEC
Assay: Anti-angiogenetic activity in human HUVEC cells assessed as relative tube length at 10 uM incubated for 12 hrs in presence of tumor secretome from human MIA PaCa-2 cell supernatant by microscopy (reference value: 108)
Assay type: functional
Settings: not given

Structure (SMILES) | Activity
CCCC(O)Cn1nc(Nc2ccccc2)c(C(=O)OCC)c1N (centres undefined) | 55
CCCC(O)Cn1nc(Nc2cccc(Cl)c2)c(C(=O)OCC)c1N (centres undefined) | 55

Test system: SK-OV-3
Assay: Antiproliferative activity against human SK-OV-3 cells assessed as cell growth at 10 uM incubated for 48 hrs by MTT assay relative to control
Assay type: functional
Settings: read-out: Activity
Method in brief: as §1

Structure (SMILES) | growth at 10 µM
CCCC(O)Cn1nc(Nc2ccc(C)cc2)c(C(=O)OCC)c1N (centres undefined) | 119%
CCCC(O)Cn1nc(Nc2ccccc2)c(C(=O)OCC)c1N (centres undefined) | 104%
CCCC(O)Cn1nc(Nc2cccc(Cl)c2)c(C(=O)OCC)c1N (centres undefined) | 118%

Test system: MDA-MB-231
Assay: Antiproliferative activity against human MDA-MB-231 cells assessed as cell growth at 10 uM incubated for 48 hrs by MTT assay relative to control
Assay type: functional
Settings: read-out: Activity
Method in brief: as §1

Structure (SMILES) | growth at 10 µM
CCCC(O)Cn1nc(Nc2ccc(C)cc2)c(C(=O)OCC)c1N (centres undefined) | 158%
CCCC(O)Cn1nc(Nc2ccccc2)c(C(=O)OCC)c1N (centres undefined) | 103%
CCCC(O)Cn1nc(Nc2cccc(Cl)c2)c(C(=O)OCC)c1N (centres undefined) | 168%

Test system: HUVEC
Assay: Inhibition of cell invasion in human HUVEC cells at 10 uM incubated for 24 hrs by transwell assay
Assay type: functional, cell-based
Settings: not given
Method in brief: as §3

Structure (SMILES) | inhibition
CCCC(O)Cn1nc(Nc2ccccc2)c(C(=O)OCC)c1N (centres undefined) | Active
CCCC(O)Cn1nc(Nc2cccc(Cl)c2)c(C(=O)OCC)c1N (centres undefined) | Active

Test system: HepG2
Assay: Antiproliferative activity against human HepG2 cells assessed as cell growth at 10 uM incubated for 48 hrs by MTT assay relative to control
Assay type: functional
Settings: read-out: Activity
Method in brief: as §1

Structure (SMILES) | growth at 10 µM
CCCC(O)Cn1nc(Nc2ccc(C)cc2)c(C(=O)OCC)c1N (centres undefined) | 119%
CCCC(O)Cn1nc(Nc2ccccc2)c(C(=O)OCC)c1N (centres undefined) | 106%
CCCC(O)Cn1nc(Nc2cccc(Cl)c2)c(C(=O)OCC)c1N (centres undefined) | 90%

Test system: SK-BR-3
Assay: Antiproliferative activity against human SK-BR-3 cells assessed as cell growth at 10 uM incubated for 48 hrs by MTT assay relative to control
Assay type: functional
Settings: read-out: Activity
Method in brief: as §1

Structure (SMILES) | growth at 10 µM
CCCC(O)Cn1nc(Nc2ccc(C)cc2)c(C(=O)OCC)c1N (centres undefined) | 123%
CCCC(O)Cn1nc(Nc2ccccc2)c(C(=O)OCC)c1N (centres undefined) | 107%
CCCC(O)Cn1nc(Nc2cccc(Cl)c2)c(C(=O)OCC)c1N (centres undefined) | 113%

Test system: SK-MEL-28
Assay: Antiproliferative activity against human SK-MEL-28 cells assessed as cell growth at 10 uM incubated for 48 hrs by MTT assay relative to control
Assay type: functional
Settings: read-out: Activity
Method in brief: as §1

Structure (SMILES) | growth at 10 µM
CCCC(O)Cn1nc(Nc2ccc(C)cc2)c(C(=O)OCC)c1N (centres undefined) | 137%
CCCC(O)Cn1nc(Nc2ccccc2)c(C(=O)OCC)c1N (centres undefined) | 97%
CCCC(O)Cn1nc(Nc2cccc(Cl)c2)c(C(=O)OCC)c1N (centres undefined) | 122%

Test system: HUVEC
Assay: Anti-angiogenetic activity in human HUVEC cells assessed as relative tube length at 10 uM incubated for 12 hrs by microscopy
Assay type: functional
Settings: not given
Method in brief: as §2

Structure (SMILES) | Activity
CCCC(O)Cn1nc(Nc2ccc(C)cc2)c(C(=O)OCC)c1N (centres undefined) | <20
CCCC(O)Cn1nc(Nc2ccccc2)c(C(=O)OCC)c1N (centres undefined) | <20
CCCC(O)Cn1ncc(C(=O)OCC)c1NC(=O)Nc1cccc(C(F)(F)F)c1 (centres undefined) | 21

Test system: HUVEC
Assay: Inhibition of cell migration in human HUVEC cells at 10 uM incubated for 24 hrs by wound healing assay
Assay type: functional, cell-based
Settings: not given
Method in brief: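 Confluent HUVEC monolayers (2 × 10⁵/well, 24 h) were scratched with a p10 tip and treated at 10 μM with mitomycin C 10 μg/ml to block mitosis. Wounds were photographed at 0 and 24 h (4× phase contrast). Migration was taken as the change in distance covered by the wound edges. n = 3 independent experiments, mean ± SD.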

Structure (SMILES) | inhibition
CCCC(O)Cn1nc(Nc2ccccc2)c(C(=O)OCC)c1N (centres undefined) | Active
CCCC(O)Cn1nc(Nc2cccc(Cl)c2)c(C(=O)OCC)c1N (centres undefined) | Active

Test system: not listed separately
Assay: Antiproliferative activity against human HUVEC cells assessed as cell growth at 10 uM incubated for 48 hrs by MTT assay relative to control
Assay type: toxicity, cell-based
Settings: read-out: Activity
Method in brief: as §1

Structure (SMILES) | viability at 48 h, 10 µM
CCCC(O)Cn1nc(Nc2ccc(C)cc2)c(C(=O)OCC)c1N (centres undefined) | 96%
CCCC(O)Cn1nc(Nc2ccccc2)c(C(=O)OCC)c1N (centres undefined) | 100%
CCCC(O)Cn1nc(Nc2cccc(Cl)c2)c(C(=O)OCC)c1N (centres undefined) | 97%
